{"data": "Experimental data pooled from the literature", "target": "Serine/threonine-protein kinase 3 (STK3, Homo sapiens, UniProt Q13188)", "Residues used in one study (Q13188 1-491)": "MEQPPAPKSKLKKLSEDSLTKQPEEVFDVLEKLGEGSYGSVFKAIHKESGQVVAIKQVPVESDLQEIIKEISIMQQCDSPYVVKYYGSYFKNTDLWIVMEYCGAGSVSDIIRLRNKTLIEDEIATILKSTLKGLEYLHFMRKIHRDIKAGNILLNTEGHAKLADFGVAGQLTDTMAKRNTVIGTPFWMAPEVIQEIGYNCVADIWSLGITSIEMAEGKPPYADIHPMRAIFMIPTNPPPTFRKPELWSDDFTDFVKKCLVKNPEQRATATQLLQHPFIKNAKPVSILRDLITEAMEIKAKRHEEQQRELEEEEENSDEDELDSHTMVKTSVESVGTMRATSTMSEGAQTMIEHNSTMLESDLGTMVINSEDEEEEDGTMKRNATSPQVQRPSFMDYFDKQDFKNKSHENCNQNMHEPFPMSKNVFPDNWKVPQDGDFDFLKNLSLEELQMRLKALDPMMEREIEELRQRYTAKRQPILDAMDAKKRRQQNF", "note": "Lines come from different studies, so protocols differ."}
{"Compound": "Cc1cc(O)c(-c2ccc([C@@H](C)CN(C)C)cc2)c2c1[nH]c(=O)c1sccc12", "read-out": "enzyme activity", "action": "inhibitor", "concentration": "0.1 µM", "endpoint": "inhibition", "value": "9.39%"}
{"Compound": "C#Cc1cc(-c2cc(Nc3nc(N[C@@H](C)c4ccc(F)cn4)ncc3Cl)n[nH]2)ccc1C=O", "read-out": "enzyme activity", "action": "inhibitor", "concentration": "0.2 µM", "endpoint": "inhibition", "value": "29.9%"}
{"Compound": "CC#CC(=O)N1CCC[C@H]1c1nc(-c2ccc(C(=O)Nc3ccccn3)cc2)c2c(N)nccn12", "read-out": "enzyme activity", "action": "inhibitor", "concentration": "1 µM", "endpoint": "inhibition", "value": "19%"}
{"Compound": "Cc1ccc(NC(=O)c2ccnc(C(F)(F)F)c2)cc1-c1cc(OCCO)nc(N2CCOCC2)c1", "read-out": "binding", "concentration": "1 µM", "endpoint": "remaining binding", "value": "79%"}
{"Compound": "COc1ccc2oc(-c3ccc4nc(N)oc4c3)c/c(=N\\c3ccccc3NC(=O)CCN)c2c1", "read-out": "binding", "concentration": "1 µM", "endpoint": "remaining binding", "value": "79%"}
{"Compound": "CO[C@@H]1[C@H](N(C)C(=O)c2ccccc2)C[C@H]2O[C@]1(C)n1c3ccccc3c3c4c(c5c6ccccc6n2c5c31)C(=O)NC4", "read-out": "enzyme activity", "action": "inhibitor", "concentration": "1 µM", "endpoint": "inhibition", "value": "100%"}
{"Compound": "CCCCC(=O)Nc1ccc(-c2ccc3ncn(CCC)c(=O)c3c2)cn1", "read-out": "binding", "method": "competition with immobilised ligand", "concentration": "0.5 µM", "endpoint": "remaining binding", "value": "73%"}
{"Compound": "CC(C)S(=O)(=O)c1ccc2nccc(Nc3ccc4sc(C5CCCC5)nc4c3)c2c1", "read-out": "enzyme activity", "action": "inhibitor", "concentration": "1 µM", "endpoint": "activity vs control", "value": "103%"}
{"Compound": "CN1CCN(C(=O)c2ccc(NC(=O)Nc3ccc(N(C)c4ccnc(Nc5ccc(CS(C)(=O)=O)cc5)n4)cc3)cc2)CC1", "read-out": "binding", "concentration": "1 µM", "endpoint": "remaining binding", "value": "16%"}
